Source: ChEMBL document CHEMBL3400136, “Design and synthesis of new potassium channel activators derived from the ring opening of diazoxide: study of their vasodilatory effect, stimulation of elastin synthesis and inhibitory effect on insulin release” (Bioorg Med Chem, 2015)
Each block holds one compound with its values, some of them ahead of it. The source made the active and inactive calls. No cut-off for these calls is given here.

What was measured:
[1] = system: Thoracic aorta; assay: Vasorelaxant activity in Wistar rat endothelium thoracic aortic ring assessed as inhibition of 30 mM KCl-induced contraction; type: functional, tissue-based
Summary of the method: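 Rings from adult Wistar rat thoracic aorta, with or without endothelium, under 1.5 g tension in oxygenated physiological solution at 37 °C, pH 7.36. Contraction by 30 mM KCl after 60 min equilibration, then cumulative drug to maximal relaxation. EC50 = concentration giving 50% relaxation of KCl contraction; mean ± sem.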

[2] = species: Homo sapiens; assay: Activation of ATP-sensitive potassium channel in vascular smooth muscle cells (unknown origin) assessed as increase in elastin production after 48 hrs by ELISA
Summary of the method: (§1)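 Primary aortic smooth muscle cells serum-starved overnight in 1% FCS-DMEM, seeded 25,000 cells/well and adhered overnight. Compounds in DMSO (final <1%) for 48 h, some wells with 10 µM glibenclamide throughout. Controls were DMSO alone, 1 mM minoxidil in water, or diazoxide. Cells fixed in 4% paraformaldehyde, extracellular elastin by anti-elastin ELISA with HRP secondary, read by absorbance. n = 3–4 from different cultures; ANOVA.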

[3] = system: Thoracic aorta; assay: Vasorelaxant activity in Wistar rat thoracic aortic ring assessed as inhibition of 80 mM KCl-induced contraction; type: functional, tissue-based
Summary of the method: (§2)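 Thoracic aorta rings (2–3 mm) from adult Wistar rats, held at 1.5 g tension in Krebs-type solution pH 7.36, 37 °C, O2/CO2 95:5. After 60 min equilibration, contracted with 30 or 80 mM KCl, some with 10 µM glibenclamide. Cumulative drug additions to maximal relaxation; isometric tension by force transducer. Relaxation as % of KCl contraction; EC50 from concentration-response curves; mean ± sem, n experiments.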

[4] = system: Thoracic aorta; assay: Vasorelaxant activity in Wistar rat thoracic aortic ring assessed as inhibition of 30 mM KCl-induced contraction; type: functional, tissue-based; summary of the method: as §2
[5] = species: Homo sapiens; assay: Activation of ATP-sensitive potassium channel in vascular smooth muscle cells (unknown origin) assessed as increase in elastin production at 100 uM after 48 hrs by ELISA; summary of the method: as §1
[6] = species: Rattus norvegicus; assay: Activation of ATP-sensitive potassium channel in Wistar rat pancreatic islets assessed as inhibition of 16.7 mM of glucose-induced insulin secretion by measuring residual insulin secretion at 10 uM after 90 mins relative to control
Summary of the method: (§3)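 Islets from adult fed Wistar rats, groups of 10. Preincubated 30 min at 37 °C in bicarbonate salt medium with 2.8 mM glucose and 0.5% dialysed albumin, gassed O2/CO2 95:5. Then 90 min at 37 °C in same medium with 16.7 mM glucose plus drug. Insulin by radioimmunoassay against rat insulin standard, expressed as % of drug-free 16.7 mM glucose control.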

[7] = system: Thoracic aorta; assay: Vasorelaxant activity in Wistar rat thoracic aortic ring assessed as inhibition of KCl-induced contraction in presence of glibenclamide; type: functional, tissue-based; summary of the method: as §2
[8] = species: Homo sapiens; assay: Activation of ATP-sensitive potassium channel in vascular smooth muscle cells (unknown origin) assessed as increase in elastin production at 10 to 100 uM after 48 hrs by ELISA in presence of glibenclamide; summary of the method: as §1
[9] = species: Rattus norvegicus; assay: Activation of ATP-sensitive potassium channel in Wistar rat pancreatic islets assessed as inhibition of 16.7 mM of glucose-induced insulin secretion by measuring residual insulin secretion at 50 uM after 90 mins relative to control; summary of the method: as §3
[10] = species: Homo sapiens; assay: Activation of ATP-sensitive potassium channel in vascular smooth muscle cells (unknown origin) assessed as increase in elastin production at 100 uM after 48 hrs by ELISA
[11] = Dissociation constant, pKa of the compound by UV-Visible spctrophotometry; type: physicochemical
Summary of the method: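 UV–visible spectra recorded at ambient temperature in borate and phosphate buffers from pH 3 to 10, using neutral and ionic species references in 0.1 N HCl and 0.1 N NaOH. Exact pH measured for each spectrum. pKa calculated by the Albert–Serjeant formula.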

[12] = system: Rattus norvegicus; assay: Activation of ATP-sensitive potassium channel in Wistar albino rat assessed as effect on blood glucose at 50 mg/kg, po; type: functional, organism-based; parameters: dose 50 mg/kg
Summary of the method: (§4)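 Adult fed Wistar albino rats, conscious, free access to water and standard pellet diet, held in a small cabinet from 60 min before sampling. Single oral dose in DMSO (0.2 mL) at time zero; controls got DMSO alone. Tail blood drop at 0, 1, 2, 3 and 4 h, glucose by reagent strip and glucometer. Mean ± sem, n = 3 rats.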

[13] = system: Rattus norvegicus; assay: Hypoglycemic effect in Wistar albino rat assessed as effect on blood glucose at 0.25 mg/kg, po; type: functional, organism-based; parameters: dose 0.25 mg/kg; summary of the method: as §4
[14] = species: Homo sapiens; assay: Activation of ATP-sensitive potassium channel in vascular smooth muscle cells (unknown origin) assessed as increase in elastin production at 10 to 100 uM after 48 hrs by ELISA; summary of the method: as §1
[15] = species: Homo sapiens; assay: Activation of ATP-sensitive potassium channel in vascular smooth muscle cells (unknown origin) assessed as increase in elastin production at 50 uM after 48 hrs by ELISA
Summary of the method: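 Primary aortic smooth muscle cells were serum-starved overnight in 1% FCS-DMEM, seeded at 25,000 cells/well and left to adhere overnight. They were then exposed for 48 h in 1% FCS-DMEM to compound in DMSO (final DMSO <1%). Cells were fixed in 4% paraformaldehyde, blocked with 2% BSA, then labelled with anti-elastin antibody (1:1000) and HRP secondary (1:50,000). The reaction was stopped with sulfuric acid and absorbance read. Negative control was DMSO; positive control was 1 mM minoxidil.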

[16] = system: Rattus norvegicus; assay: Hyperglycemic effect in Wistar albino rat assessed as effect on blood glucose at 50 mg/kg, po; type: functional, organism-based; parameters: dose 50 mg/kg; summary of the method: as §4
[17] = species: Rattus norvegicus; assay: Activation of ATP-sensitive potassium channel in Wistar rat thoracic aortic ring assessed as rightward shift; type: tissue-based; settings: Aorta; summary of the method: as §2
[18] = species: Homo sapiens; assay: Activation of ATP-sensitive potassium channel in vascular smooth muscle cells (unknown origin) assessed as increase in elastin production at 10 to 20 uM after 48 hrs by ELISA; summary of the method: as §1

Activity [2]: Dose-dependent effect
EC50 [1]: 18.6 µM
EC50 [3]: 38.1 µM
EC50 [4]: 15.7 µM
Activity [5]: 30%
Activity [6]: 90.9%
EC50 [7]: 28.1 µM
Activity [8]: inactive
Activity [9]: 105%
Activity [10]: 30%
SMILES: COc1ccccc1C(=O)NC(=S)NC(C)C

EC50 [1]: > 300 µM
SMILES: COc1ccc(F)cc1S(=O)(=O)NC(=S)NC(C)C

EC50 [1]: > 300 µM
SMILES: CCOc1ccc(Cl)cc1S(=O)(=O)NC(=S)Nc1ccc(F)cc1

EC50 [1]: > 300 µM
SMILES: COc1ccc(Cl)cc1S(=O)(=O)NC(=O)Nc1ccc(F)cc1

EC50 [1]: 16.5 µM
EC50 [3]: 121 µM
EC50 [4]: 12 µM
Activity [6]: 83.8%
EC50 [7]: 64.9 µM
Activity [9]: 44.9%
SMILES: CCCOc1ccccc1C(=O)NC(=S)Nc1ccccc1
Activity [12]: inactive

EC50 [1]: > 300 µM
SMILES: CCNC(=S)NS(=O)(=O)c1cc(Cl)ccc1OC

EC50 [1]: 21.1 µM
SMILES: O=C(NCc1ccccc1)NC(=O)c1ccccc1OCc1ccccc1

EC50 [1]: 36.6 µM
SMILES: CCC(C)NC(=S)NC(=O)c1ccccc1OC (stereo not given)

Activity [14]: inactive
EC50 [1]: 15.2 µM
EC50 [3]: 57.1 µM
EC50 [4]: 17.4 µM
Activity [6]: 94.1%
EC50 [7]: 28.2 µM
Activity [9]: 99.6%
SMILES: CCNC(=S)NC(=O)c1ccccc1OC

Activity [2]: Dose-dependent effect
EC50 [1]: 12.2 µM
EC50 [3]: 45.6 µM
EC50 [4]: 15.3 µM
Activity [5]: 30%
Activity [6]: 90.1%
EC50 [7]: 20.2 µM
Activity [8]: inactive
Activity [9]: 21.4%
Activity [10]: 30%
SMILES: CCC(C)NC(=O)NC(=O)c1ccccc1OCc1ccccc1 (stereo not given)
Activity [12]: inactive
Activity [17]: Dose-dependent effect

pKa [11]: 4.5
EC50 [1]: > 300 µM
SMILES: COc1ccc(Cl)cc1S(=O)(=O)NC(=O)Nc1ccccc1

EC50 [1]: > 300 µM
SMILES: CCOc1ccc(Cl)cc1S(=O)(=O)NC(=O)NC(C)C

EC50 [1]: > 300 µM
SMILES: CCOc1ccc(Cl)cc1S(=O)(=O)NC(=O)NC1CCCCC1

EC50 [1]: 58.2 µM
SMILES: CCCOc1ccccc1C(=O)NC(=O)NC1CCCCC1

EC50 [1]: 26.8 µM
SMILES: CC(C)NC(=O)NC(=O)c1ccccc1OCc1ccccc1

EC50 [1]: 34.5 µM
SMILES: COc1ccccc1C(=O)NC(=S)Nc1ccccc1

EC50 [1]: > 100 µM
SMILES: O=C(NC(=S)NCc1ccccc1)c1ccccc1OCc1ccccc1

EC50 [1]: 16.7 µM
Activity [18]: inactive
EC50 [3]: 36.6 µM
EC50 [4]: 17.2 µM
Activity [6]: 110%
EC50 [7]: 38 µM
Activity [9]: 113%
SMILES: CCNC(=O)NC(=O)c1ccccc1OCc1ccccc1

The next lines start with the compound.

SMILES: COc1ccccc1C(=O)NC(=S)NCc1ccccc1
EC50 [1]: 47.2 µM

SMILES: COc1ccc(F)cc1S(=O)(=O)NC(=O)NC(C)C
pKa [11]: 5.52
EC50 [1]: > 300 µM

SMILES: COc1ccccc1C(=O)NC(=O)Nc1ccccc1
EC50 [1]: 26.7 µM

SMILES: COc1ccccc1C(=O)NC(=O)NC1CCCCC1
EC50 [1]: 35.9 µM

SMILES: COc1ccc(Cl)cc1S(=O)(=O)NC(=S)NCc1ccccc1
EC50 [1]: > 300 µM

SMILES: COc1ccc(Cl)cc1C(=O)NCCc1ccc(S(=O)(=O)NC(=O)NC2CCCCC2)cc1
Activity [13]: Active

SMILES: CCOc1ccc(Cl)cc1S(=O)(=O)NC(=O)Nc1ccccc1
EC50 [1]: > 300 µM

SMILES: COc1ccc(Cl)cc1S(=O)(=O)NC(=O)NC(C)C
pKa [11]: 5.65
EC50 [1]: > 300 µM

SMILES: CC1=Nc2ccc(Cl)cc2S(=O)(=O)N1 [DIAZOXIDE]
Activity [15]: 67%
EC50 [3]: > 300 µM
Activity [6]: 70%
Activity [16]: Active
Activity [9]: 28.8%

SMILES: COc1ccc(Cl)cc1S(=O)(=O)NC(=S)NC(C)C
pKa [11]: 5.74
EC50 [1]: > 300 µM

SMILES: CCOc1ccc(Cl)cc1S(=O)(=O)NC(=S)NCc1ccccc1
EC50 [1]: > 300 µM

SMILES: CCC(C)NC(=O)NC(=O)c1ccccc1OC (stereo not given)
EC50 [1]: 31.8 µM

SMILES: COc1ccc(Cl)cc1S(=O)(=O)NC(=O)NC1CCCCC1
pKa [11]: 5.46
EC50 [1]: > 300 µM

SMILES: O=C(NC(=O)c1ccccc1OCc1ccccc1)NC1CCCCC1
EC50 [1]: 33.8 µM

SMILES: CCOc1ccc(Cl)cc1S(=O)(=O)NC(=S)NC(C)C
EC50 [1]: > 300 µM

SMILES: CCCOc1ccccc1C(=O)NC(=S)NCc1ccccc1
EC50 [1]: 71.1 µM

SMILES: CCCOc1ccccc1C(=O)NC(=O)Nc1ccccc1
EC50 [1]: 59.6 µM

SMILES: CCCCCNC(=O)NC(=O)c1ccccc1OCc1ccccc1
EC50 [1]: 17.3 µM

SMILES: CCNC(=O)NC(=O)c1ccccc1OC
EC50 [1]: > 100 µM

SMILES: COc1ccccc1C(=O)NC(=O)NC(C)C
EC50 [1]: 91.4 µM
